In the library only some 0.29% were active in any assay of this set; here they are far more common.
PKA-R1A activ = activates the PKA-R1A holoenzyme complex | P00514+P68181 | PKA-R1A dissociation, Cy5-IP20 fluorescence polarization; scaled: DMSO 0%, 113 µM cGMP 100% | activation, % at 11.4 µM | 0.083% of 340,000 active;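 active = percent activation above the mean of all tested compounds plus 3 SD, cut at about 19% in these data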;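 also: higher means more PKAc released from R1A so a rise in polarization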
procasp7 counter = activates human procaspase-7, counter-screen for procaspase-3 activators; P55210; recombinant procaspase-7, Ac-DEVD-pNA absorbance 405 nm; D23A/D198A/D206A triple mutant, cannot self-cleave; scale: DMSO 0, 5 µM enzyme 100; activation, % at 8.5 µM; 0.093% of 330,000 active;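 active = percent activation above the screen-wide mean plus 3 SD, cut at about 25% in these data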
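Assay system: Uncleavable procaspase-7 mutant enzyme | Input: 2 µM procaspase-7 mutant as dispensed | Timing: 1 h compound preincubation, 2 h substrate cleavage, 25 °C | Repeats: One well per compound | Control set: DMSO wells as 0%, DMSO with 5 µM added PC-7 as 100% | Technique: Epi-absorbance of released pNA at 405 nm, two timepoints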
proCasp3 act = procaspase-3 (human) activation. 0.11% of 330,000 active. activation, % at 8.5 µM. recombinant procaspase-3 D3A, Ac-DEVD-pNA absorbance 405 nm;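 active = activation above the mean of all tested compounds plus 3 SD, cut at about 21% in these data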;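 also: 0% = DMSO alone and 100% = DMSO wells spiked with extra 5 µM PC-3 D3A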
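Compound: 8.5 µM single point, 0.8% DMSO / Material: Autoprocessing-dead procaspase-3 D3A mutant enzyme / Timing: 1 h preincubation plus 2 h reaction at 25 °C / Medium: Zinc-free HEPES/NaCl buffer with 0.01% Triton X-100 at pH 7.4 / Technique: 405 nm absorbance of p-nitroaniline, reads at 0 and 120 min / Repeats: one well per compound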
PKA-R2B activ = PKA-R2B complex activation | P22694+P31323 | PKA-R2B holoenzyme dissociation, Cy5-IP20 fluorescence polarization; R2B truncated from residue 108, S112A mutant; 0% DMSO only, 100% 113 µM cGMP | activation, % at 11.4 µM | 0.079% of 340,000 active;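 active = activation above a cutoff set at the mean over all compounds plus 3 SD, cut at about 18% in these data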;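 also: higher means more holoenzyme dissociation and a rise in polarization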
Target sequence (P31323 whole entry, looked up, other chains not shown, the tested form may be a part): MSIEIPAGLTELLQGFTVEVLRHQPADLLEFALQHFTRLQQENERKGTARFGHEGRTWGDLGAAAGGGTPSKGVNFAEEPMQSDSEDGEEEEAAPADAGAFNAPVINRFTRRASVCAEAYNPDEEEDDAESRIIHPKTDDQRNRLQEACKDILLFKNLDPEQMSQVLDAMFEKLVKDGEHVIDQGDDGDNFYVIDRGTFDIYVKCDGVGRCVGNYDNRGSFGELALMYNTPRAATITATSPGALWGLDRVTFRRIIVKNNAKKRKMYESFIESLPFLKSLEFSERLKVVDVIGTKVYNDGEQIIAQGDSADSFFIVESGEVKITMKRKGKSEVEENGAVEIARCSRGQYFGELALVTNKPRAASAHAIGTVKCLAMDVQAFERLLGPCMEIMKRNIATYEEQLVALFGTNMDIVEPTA
PC3 D3A act = counter-screen: procaspase-3 (human) activation; shares compounds with procasp7 counter; recombinant PC-3 D3A, Ac-DEVD-pNA absorbance 405 nm; aspartates 9, 28, 175 changed to alanine; 100% = enzyme control; activation, % at 8.5 µM; 290 tested, under 10 active; AID 493114;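 active = mean percent activation across triplicates above a set limit taken from the earlier primary procaspase-3 screen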;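 also: 0% = DMSO wells and 100% = DMSO wells with 5 µM added PC-3 D3A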
PC7 dual conf = activates human procaspase-7, confirming dual procaspase activators. shares compounds with procasp7 counter. recombinant procaspase-7, Ac-DEVD-pNA absorbance 405 nm; D23A/D198A/D206A mutant that cannot self-cleave. activation, % at 8.5 µM. 290 tested, under 10 active. AID 493115;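 active = mean activation above a set limit carried over from the earlier primary screen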;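 also: 0% = DMSO only and 100% = DMSO with added 5 µM PC-7 enzyme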
R2B FP artifact = counter-screen for PKA-R2B activators: fluorescence polarization artifacts | shares compounds with PKA-R2B activ | FP artifact counterscreen | activation, % at 11.4 µM | AID 504796 | 6% of 270 active; in the data active = activation above about 20%;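 also: Cy5 labelled IP20 peptide probe with compound but no PKA protein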
PKA-R2B act conf = confirmation of human PKA-R2B complex activators. 9% of 270 active. activation, % at 11.4 µM. shares compounds with PKA-R2B activ. fluorescence polarization, activation; in the data active = activation above about 19%
Target sequence (P31323 whole entry, looked up): as the sequence (P31323 whole entry, looked up, other chains not shown, the tested form may be a part) above
The depositor's hits bear a star.

Screening CC(=O)Nc1cccc(C(=O)N2CCN(S(=O)(=O)Cc3ccccc3)CC2)c1 returned PKA-R1A activ 1, procasp7 counter -1, proCasp3 act 6 and PKA-R2B activ -2.
For COc1ccc2c(-c3ccc(SC)cc3)c(-c3ccc(S(C)(=O)=O)cc3)sc2c1 the results were PKA-R1A activ -2, procasp7 counter 55*, proCasp3 act 43*, PKA-R2B activ 9, PC3 D3A act -28 and PC7 dual conf -34.
O=C(c1cc2c(s1)-c1ccccc1OC2)N1CCc2ccccc2C1 was read as PKA-R1A activ -5, procasp7 counter 27*, proCasp3 act 12, PKA-R2B activ -12, PC3 D3A act 3 and PC7 dual conf 2.
Screening COc1ccc(S(=O)(=O)N2CCN(C(=O)COc3ccc(C)c(C)c3)CC2)cc1OC returned PKA-R1A activ -5, procasp7 counter 39*, proCasp3 act -2, PKA-R2B activ 0, PC3 D3A act 1 and PC7 dual conf -2.
Screening Nc1ccccc1-c1nc2ccccc2c(=O)o1 returned PKA-R1A activ -17, procasp7 counter 34*, proCasp3 act 27*, PKA-R2B activ 2, PC3 D3A act -30 and PC7 dual conf -36.
CCOC(=O)N1CCN(c2ccccc2OC)CC1 was read as PKA-R1A activ 8, procasp7 counter 4, proCasp3 act 5 and PKA-R2B activ -9.
CCOC(=O)C1=C(C)NC(C)=C(C(=O)OCC)C1/C=C/c1ccccc1OC was read as PKA-R1A activ -3, procasp7 counter 29*, proCasp3 act 15, PKA-R2B activ -15, PC3 D3A act -28 and PC7 dual conf -23.
O=C(CCSc1ccccc1)NCC1CCCO1 (stereo not given) was read as PKA-R1A activ -9, procasp7 counter 10, proCasp3 act 0 and PKA-R2B activ 5.
CCOC(=O)c1nc(Nc2ccccc2)c2ccccc2n1 was read as PKA-R1A activ -2, procasp7 counter -7, proCasp3 act 3 and PKA-R2B activ 0.
Oc1ccccc1C1=NN(c2ccccc2)C(c2ccc(F)cc2)C1 (stereo not given) was read as PKA-R1A activ 4 and PKA-R2B activ -12.
`c1ccc(Cn2c(-c3ccco3)nc3nc4ccccc4nc32)cc1` gave PKA-R1A activ -10, procasp7 counter 46*, proCasp3 act 12, PKA-R2B activ -5, PC3 D3A act -31 and PC7 dual conf -36.
For C=CCOC(=O)C1=C(C)NC(SCC)=C(C#N)C1c1ccc(Cl)cc1 (stereo not given) the results were PKA-R1A activ -10, procasp7 counter 26*, proCasp3 act 18, PKA-R2B activ -12, PC3 D3A act 5 and PC7 dual conf 6.
Screening Cn1c(CC(=O)Nc2ccccc2F)nnc1SCC(=O)Nc1nncs1 returned PKA-R1A activ -8, procasp7 counter 38*, proCasp3 act 0, PKA-R2B activ 1, PC3 D3A act 3 and PC7 dual conf -1.
For Cn1c(/C(C#N)=C(\O)c2ccc(S(=O)(=O)N3CCCCC3)cc2)nc2ccccc21 the results were PKA-R1A activ 0, procasp7 counter 15, proCasp3 act -3, PKA-R2B activ 19*, R2B FP artifact 2 and PKA-R2B act conf 2.
For CCOP(=O)(OCC)c1nc(-c2cccc3ccccc23)oc1NCc1ccc(OC)cc1 the results were PKA-R1A activ -3, procasp7 counter 61*, proCasp3 act 36*, PKA-R2B activ 5, PC3 D3A act -29 and PC7 dual conf -36.
For CCCC(=O)Nc1ccccc1N1CCN(C(=O)C(C)C)CC1 the results were PKA-R1A activ -17, procasp7 counter -8, proCasp3 act -1 and PKA-R2B activ -2.
Screening Cc1ccc2c(c1)c1cccc3c1n2CCN3CCC(N)=O returned PKA-R1A activ -7, procasp7 counter -15, proCasp3 act 16 and PKA-R2B activ -6.
Screening N#Cc1nc(-c2cccs2)oc1NCC1CCCO1 (stereo not given) returned PKA-R1A activ 3, procasp7 counter 19, proCasp3 act 5, PKA-R2B activ 19*, R2B FP artifact 1 and PKA-R2B act conf 1.
COc1ccc2c(C)c(CC(=O)N3CCN(C(=O)C4COc5ccccc5O4)CC3)c(=O)oc2c1 (stereo not given) was read as PKA-R1A activ -10, procasp7 counter 0, proCasp3 act 2 and PKA-R2B activ -2.
`O=C(c1ccco1)N1CCN(C(=O)c2ccc(CS(=O)c3ccc(Cl)cc3)o2)CC1` (stereo not given) gave PKA-R1A activ -4, procasp7 counter -8, proCasp3 act 5, PKA-R2B activ 19*, R2B FP artifact 5 and PKA-R2B act conf -1.
For Cc1sc2ncn(CC(=O)NCCCC(=O)N3CCC(C)CC3)c(=O)c2c1C the results were PKA-R1A activ -2, procasp7 counter 5, proCasp3 act 8 and PKA-R2B activ -12.
O=C(COC(=O)c1cccc(S(=O)(=O)N2CCCC2)c1)Nc1cccc(Br)c1 was read as PKA-R1A activ -5 and PKA-R2B activ -1.
`CC1CC(C)(C)C2=NCCN21` (stereo not given) gave PKA-R1A activ -3 and PKA-R2B activ -1.
Cc1cccc(C)c1-n1nnnc1-c1cnccc1C(F)(F)F was read as PKA-R1A activ -2, procasp7 counter -10, proCasp3 act 2 and PKA-R2B activ -12.
Screening O=C(c1cc(F)c(F)cc1Cl)N1CCN(c2ncccn2)CC1 returned PKA-R1A activ -8, procasp7 counter -1, proCasp3 act 11, PKA-R2B activ 19*, R2B FP artifact 0 and PKA-R2B act conf -2.
O=C(N/N=C/c1ccc(N2CCOCC2)s1)c1ccccc1Br was read as PKA-R1A activ 1, procasp7 counter -10, proCasp3 act -11 and PKA-R2B activ -6.
For COCc1nnc(NC(=O)CCSc2ccccc2)s1 the results were PKA-R1A activ -1, procasp7 counter 27*, proCasp3 act 1, PKA-R2B activ -6, PC3 D3A act 4 and PC7 dual conf 0.
